# Data from paper PMC8419008 (Structure (London, England : 1993), 2021).
# Positions count from the first letter of the chain named. Entries after “also recorded” stand apart in the source; their conditions may differ.
# What was measured:
# [1] = molecular target: T1, PHA7-D175K (PLEKHA7 PH domain mutant) (Homo sapiens, UniProt Q6IQ23, D175K); test: ITC titration of mutant PHA7-D175K with soluble IP headgroups or PIP nanodiscs; assay type: binding; conditions: soluble IP headgroups; for Kd: read-out: ITC Kd, PHA7-D175K, 23°C, single-site binding model, average of triplicate; for greater affinity of PHA7-D175K compared to wild-type: ITC
# T1 sequence (Q6IQ23 164-285 D175K): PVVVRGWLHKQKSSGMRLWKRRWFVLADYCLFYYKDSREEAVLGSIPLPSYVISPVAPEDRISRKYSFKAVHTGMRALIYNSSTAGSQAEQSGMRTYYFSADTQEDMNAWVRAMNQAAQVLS
# Method in brief: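 ITC run at 23°C in 15 mM Tris pH 7.6, 70 mM NaCl, 0.5 mM TCEP. Cell held 50 μM protein; syringe held 0.5 mM soluble IP headgroup. Protein concentration was set by A280. Integrated heats were fitted to a single-site binding model to obtain dissociation constants.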
# [2] = molecular target: T2, PLEKHA7 PH domain (PHA7, wild-type) (Homo sapiens, UniProt Q6IQ23); test: ITC titration of wild-type PHA7 with soluble IP headgroups or PIP nanodiscs; conditions: read-out: ITC Kd, PHA7; soluble IP headgroups; 23°C; single-site binding model; average of triplicate
# T2 sequence (Q6IQ23 164-285): T1 sequence (Q6IQ23 164-285 D175K) with K12D
# [3] = molecular target: T3, PHA7 (PLEKHA7 PH domain, wild-type) (Homo sapiens, UniProt Q6IQ23); test: 1H/15N HSQC NMR chemical shift perturbation of 15N-labeled PHA7; assay type: binding; conditions: 15°C; for NMR spectral perturbation / binding of PHA7: soluble or short-chain ligand, 1.5 molar equivalents; for NMR spectral change of PHA7 on incubation with nanodiscs: 1.5 molar equivalents of nanodiscs, 100% diC16-PC or 10% molar diC16-PIP
# T3 sequence (Q6IQ23 164-285): T1 sequence (Q6IQ23 164-285 D175K) with K12D
# Method in brief: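 Human PLEKHA7 PH domain expressed as a GST fusion in E. coli BL21 in M9 with (15NH4)2SO4, then cleaved with HRV 3C, purified by cation exchange and gel filtration. Added directly to preformed MSP1D1Δh5 nanodiscs (100% diC16-PC, or 9/1 diC16-PC with diC16-PI(3,4,5)P3, -PI(4,5)P2 or -PI(3,4)P2). Read-out: 1H/15N chemical shift perturbations.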
# PHA7 (PLEKHA7 PH domain) = molecular target: T4, PHA7 (PLEKHA7 PH domain) (Homo sapiens, UniProt Q6IQ23); test: Liposome co-sedimentation assay; assay type: binding; conditions: pure diC16-PC liposomes or liposomes containing 10% molar diC16-PIP; SDS-PAGE
# T4 sequence (Q6IQ23 164-285): T1 sequence (Q6IQ23 164-285 D175K) with K12D
# Method in brief: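 Small unilamellar vesicles made by bath sonication until translucent, from 100% diC16-PC or 9/1 diC16-PC/diC16-PI(4,5)P2 at 3 mg/mL. 200 uL vesicles mixed with 20 uM PH domain solution, 2 h at room temperature. Airfuge spin at 91,000 rpm for 20 h; supernatant and pellet analysed by SDS-PAGE.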
Kd [1],greater affinity of PHA7-D175K compared to wild-type [1],Kd [2],co-sedimentation of PHA7 with liposomes (PHA7 (PLEKHA7 PH domain)),NMR spectral change of PHA7 on incubation with nanodiscs [3],Compound,NMR spectral perturbation / binding of PHA7 [3]
3.5 ± 0.5 µM,nine-fold,30.1 ± 2.3 µM,–,–,"O=P(O)(O)OC1[C@H](O)[C@H](OP(=O)(O)O)C(OP(=O)(O)O)[C@H](OP(=O)(O)O)[C@H]1O (stereo partly drawn) [IP(3,4,5)P3, inositol (1,3,4,5) tetraphosphate]",weak binding interaction with fast exchange binding dynamics
10.7 ± 0.2 µM,three-fold,30.5 ± 0.6 µM,–,–,"O=P(O)(O)O[C@@H]1[C@H](O)[C@H](O)[C@@H](OP(=O)(O)O)[C@H](OP(=O)(O)O)[C@H]1O [IP(4,5)P2, inositol (1,4,5) triphosphate]",–
–,–,–,–,–,CCCCCCCC(=O)OC[C@H](COP(=O)(O)OC1[C@H](O)[C@H](O)C(O)[C@H](O)[C@H]1O)OC(=O)CCCCCCC (stereo partly drawn) [diC8-PI],no perturbations; also recorded: does not bind
–,–,–,does not sediment,no detectable NMR spectral changes,"CCCCCCCCCCCCCCCC(=O)OC[C@H](COP(=O)([O-])OCC[N+](C)(C)C)OC(=O)CCCCCCCCCCCCCCC [diC16-PC, dipalmitoyl-phosphatidyl-choline]",–
–,–,–,abundant co-sedimentation,effectively obliterated,"phosphatidyl inositol (3,4,5) triphosphate [PI(3,4,5)P3]",–
